The list is not random: actives were taken first. Their share in the collection is about 3.4%.
Redox H2O2 prof: compounds producing H2O2 with reducing agent – biochemical, NIH compound library profiling, artefact control for MLSCN library redox annotation, primary screen; DTT-dependent redox cycling H2O2, phenol red/HRP absorbance; 100% = 100 µM peroxide control, 0% = buffer; activation, % at 10 µM; 0.03% of 200,000 active; AID 878;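 active means activation of at least 50% relative to the plate's high and low controls in the primary single-dose screen; inactive means activation below 50%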;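 further: compound incubated with DTT at 0.8 mM final as the reducing agent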
PKD1 kinase inh: PKD1 (human) kinase inhibition. inhibition, % (no concentration beside the values). PKD1 kinase fluorescence polarization assay. AID 797. 0.056% of 200,000 active. Q15139; in the data active means inhibition above about 50%
p97 ATPase inh: blocks human p97 ATPase activity; AID 1481; 0.42% of 220,000 active; inhibition, % at 8 µM; recombinant p97 ATPase, Kinase-Glo ATP luminescence, 3 h; P55072; in the data active means inhibition above about 15%;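 further: 0% = DMSO vehicle and 100% = wells lacking enzyme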
Mdm2 ligase inh: inhibitors of human Mdm2 E3 ubiquitin ligase | cell-based MDM2 ubiquitination luciferase reporter, 2 h; 0 = plate control, 100 = twice control, blank-subtracted | 0.11% of 210,000 active | signal enhancement, % at 5 µM;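 active means signal enhancement of 30% or more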;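 further: luminescence tracks abundance of the self-degrading MDM2-luciferase fusion protein; higher signal means inhibition of MDM2 E3 ligase activity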
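Timing – 2 h compound exposure at 37 °C · Assay system – mammalian cells stably expressing self-ubiquitinating, self-degrading MDM2 E3–luciferase fusion · Amount – 2000 cells seeded into each well · Measure – % luminescence enhancement versus blank-corrected plate control mean · Measured by – SteadyLite luminescence, 15 min reagent step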
ROMK primary: human ROMK K+ channel modulation, primary screen; AID 1918; 2% of 130,000 active; Tet-inducible ROMK, thallium flux fluorescence; actives lie on both sides; B-score at 10 µM;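 active means signal ratio slope over the read window, or its plate-corrected B-score, at least 3 SD from the plate mean, either direction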;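 further: B-score of the F/F0 ratio slope over 7 to 12 s after thallium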
Target sequence (P48048 whole entry, looked up): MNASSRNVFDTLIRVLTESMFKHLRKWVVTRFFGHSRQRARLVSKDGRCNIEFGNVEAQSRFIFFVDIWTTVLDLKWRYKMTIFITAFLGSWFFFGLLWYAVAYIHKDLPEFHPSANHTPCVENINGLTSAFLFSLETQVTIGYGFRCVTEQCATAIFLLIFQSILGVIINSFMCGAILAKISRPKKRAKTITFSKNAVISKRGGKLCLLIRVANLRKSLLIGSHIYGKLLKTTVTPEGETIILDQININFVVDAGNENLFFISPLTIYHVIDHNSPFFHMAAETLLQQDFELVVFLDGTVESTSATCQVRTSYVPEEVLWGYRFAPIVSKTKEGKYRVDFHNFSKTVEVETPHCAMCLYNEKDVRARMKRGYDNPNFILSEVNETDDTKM
Cl transport mod: KCC2 (human) Cl- transport modulation; Q9H2X9; KCC2 cells, thallium flux FluoZin-2 fluorescence; B-score of Tl+ flux slope (higher = more flux/activation; lower = inhibition) at 10 µM; 2.2% of 190,000 active; AID 1456;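 active means thallium flux slope and its plate-corrected score both differing from the plate sample mean at a set confidence after two filtering rounds, in either direction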;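 further: slope of fluorescence scaled to starting intensity during 10 to 20 s after thallium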
* = called active by the depositor; / = not tested or not shown.

SMILES | Redox H2O2 prof | PKD1 kinase inh | p97 ATPase inh | Mdm2 ligase inh | ROMK primary | Cl transport mod
O=C(c1c(Cl)cccc1Cl)N1CCCCCC1 | 2 | -8 | 4 | -26 | 0.86 | 1.2
Cc1ccc(C2=N/C(=C/N3CCOCC3)C(=O)O2)cc1 | 3 | -4 | 0 | 2 | / | -0.026
Cc1ccc(N2C(=O)c3ccc(C(=O)N4CCN(Cc5ccccc5)CC4)cc3C2=O)cc1 | / | / | 2 | / | / | -0.024
CSc1nc(-c2ccccc2)[nH]c(=S)c1C(C)=O | 0 | -1 | 3 | -3 | 4.7* | 21*
CN(C)S(=O)(=O)c1ccc(Cl)c(NC(=O)COC(=O)c2ccc(O)cc2)c1 | 1 | 7 | 5 | -3 | -0.84 | 0.35
O=C(NC1CC(=O)c2sccc21)c1cccc(C(F)(F)F)c1 (centres undefined) | -1 | -4 | 0 | -5 | -0.76 | 0.14
CCOc1ccc(OCc2ccc(C(=O)Nc3cccnc3)o2)cc1 | 2 | 1 | 2 | / | / | 0.31
c1ccc2c(c1)oc1c(NCc3ccc4c(c3)OCO4)ncnc12 | 0 | -3 | 3 | -6 | -2.4 | -5.1*
CCN1CCN(CCNC(=O)c2ccc(/C=C3/Sc4ccccc4N(Cc4cccc(Cl)c4)C3=O)cc2)CC1 | 1 | 3 | 3 | -27 | -1.3 | -0.36
S=C(Nc1cccc(Cl)c1)Nc1ccccc1Oc1ccccc1 | 1 | -9 | -3 | -3 | / | 5.4*
CN1CCc2nc(SCc3ccc(Cl)cc3)c(C#N)c(-c3cccs3)c2C1 | -6 | -10 | 5 | / | -3.4* | /
CCN(c1ccccc1)S(=O)(=O)c1ccc(F)cc1 | 0 | -3 | -7 | -14 | / | -0.56
CCCN(CCC)CCNc1c(NC2CCN(C(=O)OCC)CC2)c(=O)c1=O | -3 | -6 | -3 | 48* | / | 1.2
CCOC(=O)Cc1csc(NC(=O)Nc2ccc(F)cc2)n1 | / | / | 4 | -9 | / | 0.79
O=C(NC(=S)N1CCN(Cc2ccc3c(c2)OCO3)CC1)c1cccc(Br)c1 | 0 | -7 | 2 | 9 | 4.9* | 79*
CCOc1ccc(Nc2cc(C)nc(-n3nc(C)cc3C)n2)cc1 | 0 | -3 | 0 | -9 | 2.7* | /
Cc1cc2nc(CCN(C(=S)NCC(C)C)C3CCCC3)[nH]c2cc1C | -7 | 4 | -4 | -15 | / | -5.6*
C=CCOC(=O)C1=C(C)NC(=O)NC1C1CC=CCC1 (centres undefined) | 1 | -1 | 1 | -12 | / | 1.4
COc1cc(/C=C2\C(=O)ON=C2c2ccccc2)cc(Cl)c1O | 0 | -9 | 2 | 4 | -15* | -5.3*
CC(=O)/C(C[N+]1(C)CCCCC1)=N\O | 0 | 4 | -4 | -7 | / | 0.6
CC1CCN(c2oc(Cc3cccc4ccccc34)nc2C#N)CC1 | 0 | 2 | -3 | -1 | -0.68 | /
Cc1cc(NC(=O)CCc2ccccc2)c([N+](=O)[O-])cc1C | 0 | -15 | -3 | -14 | -0.17 | -0.98
O=C(O)C(Cc1ccccc1)N1C(=O)/C(=C/C=C/c2ccco2)SC1=S (centres undefined) | / | / | 27* | -3 | / | -3.2
COc1ccc(C(=O)CC(=O)C(=O)NCCc2cccc(C)c2)cc1 | 0 | -8 | -1 | -3 | -0.81 | 8.3*
O=C(CSc1n[nH]c(-c2ccccc2O)n1)N1CCCc2ccccc21 | 3 | 7 | 2 | -2 | / | 0.12
Cc1ccsc1C1Nc2ccc3ncccc3c2C2=C1C(=O)CCC2 (centres undefined) | 0 | 9 | 5 | 34* | 0.043 | /
Cc1ccc(C(c2nnnn2Cc2cccs2)N2CCN(Cc3ccc4c(c3)OCO4)CC2)cc1 (centres undefined) | 2 | -2 | -1 | -3 | -2.1* | 0.25
Cc1ccc(S(=O)(=O)N2CCCCC2)cc1NC(=O)COC(=O)Cc1ccc(Cl)cc1 | 0 | -11 | 0 | -14 | -2.2 | -1.5
COc1ccc(OC)c(S(=O)(=O)Nc2ccccc2C(F)(F)F)c1 | 3 | -10 | 3 | -5 | / | /
Cc1ccccc1NC(=O)CN1C(=O)COc2ccc(Cl)cc21 | -1 | -4 | 15* | -14 | / | 0.84

Assay outcomes as filed in PubChem BioAssay.
